Consider 24 sequences from the EternaBench riboswitch data.

The test system of this series is MS2 coat protein. Nature of the series: apparent Kd, MS2 coat protein; higher = weaker binding; RNA-MaP array; FMN 200 µM where present. A digest of the protocol: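 The apparent Kd is reported as the median of filtered per-cluster binding-curve fits. To get these curves, designs transcribed by stalled E. coli RNA polymerase on Illumina sequencing-chip clusters were titrated with SNAP-549-labelled MS2 coat protein from 0.7 or 1.5 nM, doubling to 3 µM. Titrations were run without and then with constant ligand in 100 mM Tris-HCl pH 7.5, 80 mM KCl, 4 mM MgCl2, BSA, DTT, yeast tRNA and Tween-20, and green signal was normalised to red-channel RNA signal and control-cluster median Fmax.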

[1] abbreviates: designed as: OFF switch for flavin mononucleotide, no ligand.
The mark [2] stands for this setting: ligand present: flavin mononucleotide, designed as: OFF switch for flavin mononucleotide.
Setting [3] is: designed as: ON switch for flavin mononucleotide, no ligand.
The mark [4] stands for this setting: ligand present: flavin mononucleotide, designed as: ON switch for flavin mononucleotide.

What is called apparent Kd is a dissociation constant that holds for the conditions of the assay. On to “CCAUGCGGAUGAGGAUAUUCAUCUAUGAGGAUAGAAGAAGGCAUACAUGAGGAUCACCCAUGUAUACGCAUGAGGAUCCCUUAC”, for which the “apparent Kd” value under setting [1] amounted to 24 nM and the “apparent Kd” value under setting [2] was determined as 26 nM.

Take “CCGGAUACGGGUAGCUGACAUGAGGAUCACCCAUGUGAAUCUGAGGAUAUGGAUCCUAAUUGGAUCCAGAAGGCAGUCAGCUAC”: the “apparent Kd” value under setting [3] was 618 nM and the “apparent Kd” value under setting [4] is 61.5 nM.

For the sequence “UCGUGAAUAGAGGAUAUAUUAAUAUUUAAAACAAUAGAAGGCUAAACAUGAGGAUCACCCAUGUAAAUGGUUUU”, the “apparent Kd” value is, setting by setting: under setting [1], 28.1 nM; under setting [2], 116 nM.

“UGGUACAUGAGGAUCACCCAUGUAAGAGCCCUCAUGCGAUGUAGAAGGUUAAUGCGUGUAGUGCUAAAGGAUAUACAUGAGUUU”: the “apparent Kd” value reads like this: under setting [1], 82.3 nM; under setting [2], 71.2 nM.

With “CAAAAGCUAGGAUAUACGUCAAAGGGCCCGAUCGCUCUCGGACAUGAGGAUCACCCAUGUAGAAGGAGCGCACU”, the “apparent Kd” value runs as follows: under setting [1], 14.4 nM; under setting [2], 16.8 nM.

Consider “GGCUAGCCUCAAGGAUAUACGCUCUCAACAAAGAACCGACUACAUGAGGAUCACCCAUGUACCAUGUAGAAGGUGAGGUUAGCC”, for which the “apparent Kd” value is, setting by setting: under setting [3], 906 nM; under setting [4], 58.1 nM.

On to “CUUUUGUGAGGAUAUCAGUAGUAAAAAUAUAAAAUUACUACUGAGAAGGCACAUGAGGAUCACCCAUGUUCCUC”, for which the “apparent Kd” value is, setting by setting: under setting [1], 39.7 nM; under setting [2], 244 nM.

For the sequence “GGAUAGGACAGAGGAUAUACAGAUAGGAUCUACUAUCAAACAGUCCUGACAUGAGGAUCACCCAUGUAGAAGGCUGUCCUAUCG”, the “apparent Kd” value came to 21.9 nM under setting [1] and 107 nM under setting [2].

As for “AAGAAAGAAACGCAGGAUAUGCAAAACAAAACAUGAGGAUCACCCAUGUCUUACUUACAAACAAAGCAGAAGGGCGAAAGAAAGAA”, the “apparent Kd” value runs as follows: under setting [3], 20.1 nM; under setting [4], 13.2 nM.

“UGAUACCAAGGAUAUACAUGAGGAUCACCCAUGUCGGACCGAUGUGUCUCCUCCUGCUGUAGAAGGUGGAAAAU”: the “apparent Kd” value under setting [1] stood at 39.9 nM and the “apparent Kd” value under setting [2] was 55.6 nM.

For the sequence “AGUGACGACACAGGAUAUGCUGGACUUUGUCCAGCAGAAGGGUGUUAACAUGAGGAUCACCCAUGUAUCGUCACCAAAUUUAAU”, the “apparent Kd” value is 628 nM under setting [3] and 34.1 nM under setting [4].

With “UUAUUAUAUGUAGGAUAUGCAUAUUAUUAUUGUGCAGAAGGACAUGAGGAUCACCCAUGUAUAUUAUUAGUAUAUAUUAUAUAU”, the “apparent Kd” value was determined as 18.5 nM under setting [1] and 19.2 nM under setting [2].

“ACCUUACUGGUCAGGAUAUACAGUCUUGGGUGGGUGUAGAAGGGACAUGAGGAUCACCCAUGUAGGUUGCAGCA”: the “apparent Kd” value is, setting by setting: under setting [1], 129 nM; under setting [2], 126 nM.

In the case of “AAUGGCUAGCGCUCUGGAACUGCACAGGAUAUGAAGAGCUACAUGAGGAUCACCCAUGUUUAAAAUCAGAAGGGUGAGUAUCAG”, the “apparent Kd” value was found to be 166 nM under setting [3] and 16.2 nM under setting [4].

For the sequence “UUGUUAUAUGUAGGAUAUGCAUAUUAUUAUUAUGCAGAAGGACAUGAGGAUCACCCAUGUGUAUUAUUAUUAUAUAUUAUAUAU”, the “apparent Kd” value under setting [1] came out at 23.2 nM and the “apparent Kd” value under setting [2] was determined as 33.2 nM.

With “CCAAGGAGAGGAUAUACACGGUUAUGGCCUCUUGAGUGGCGACAUGAGGAUCACCCAUGUAGAAGGCUCAGGGC”, the “apparent Kd” value amounted to 20.2 nM under setting [1] and 57.4 nM under setting [2].

For “CAAUCACCCUCAUGUACCUGAGGACAUGAGGAUCACCCAUGUAAGGAUAUAGCCAUUAAAUCUAACUAGAAGGUAUAAAUAACC”, the “apparent Kd” value came out at 1010 nM under setting [1] and 523 nM under setting [2].

Regarding “UUGAUAAGGAGAGGAUAUUGACAUGAGGAUCACCCAUGUACAUGGGAGUAUUUACUGAAUUCUUACGAGAAGGCUUACAUAUUU”, the “apparent Kd” value was 165 nM under setting [1] and 115 nM under setting [2].

Consider “GUCAGCUCGUGAGGAUAUACAACACUGCUUCGGCAGUGUAUUCAGAUCACAUGAGGAUCACCCAUGUAGAAGGCACGAGCUGAU”, for which the “apparent Kd” value under setting [1] came out at 12.8 nM and the “apparent Kd” value under setting [2] came out at 206 nM.

In the case of “UAAUAUUUAUGAUAUUAUUACAUUAGAAGGCAAGACAUGUGGAUACAUGAGGAUCACCCAUGUAUUGAGGAUAUAGACAUAUAU”, the “apparent Kd” value is 15.4 nM under setting [1] and 19.2 nM under setting [2].

For “GUAGAGUAAGGAUAUUGUGAAUAGGAUAGAAUGGUUAGAAACAAGAAGGUACAUGAGGAUCACCCAUGUAAUGU”, the “apparent Kd” value is, setting by setting: under setting [1], 22.1 nM; under setting [2], 19.8 nM.

“AAAGGCCGAGGAUAUACAUGAGGAUCACCCAUGUGGACUCUGCAGAAUUGAUACCUUGGUAGAAGGUGGACCGG”: the “apparent Kd” value reads like this: under setting [1], 23 nM; under setting [2], 18.4 nM.

Turning to “UGGCUGAGUCGAGGAUAUGAUCUUCAUAUAUAUACAUGAGGAUCACCCAUGUAUAAUUACAUGGAUCAGAAGGCGACUCAGCCU”, the “apparent Kd” value runs as follows: under setting [3], 29.4 nM; under setting [4], 9.47 nM.

“AACGAAAGCCAAGGAUAUGCAGGUGACAUGAGGAUCACCCAUGUGGAUUGUGAUCCUUAACUGAUGCAGAAGGUGGAUCUGUUG”: the “apparent Kd” value under setting [1] came to 513 nM and the “apparent Kd” value under setting [2] stood at 322 nM.
